Data published in ChEMBL document CHEMBL1649124, “Genetic variability among ampC genes from acinetobacter genomic species 3” (Antimicrob Agents Chemother, 2009).

Key:
Settings in all cases: Acinetobacter pittii
[1] = tested on: C[C@H]1[C@H](NC(=O)/C(=N\OC(C)(C)C(=O)O)c2csc(N)n2)C(=O)N1S(=O)(=O)O; experiment: (§1) Activity of Acinetobacter genomosp. 3 isolate 103 ADC-16
Method in brief: (§2)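 AmpC genes from AG3 clinical isolates were cloned into pGEX-6P-1 and expressed as GST fusions. The mature enzyme was purified free of GST, giving a 43 kDa SDS-PAGE band of 95% purity. Kinetics were read spectrophotometrically at 25°C in PBS with 20 mg/liter BSA, three repeats. For poor substrates, Km was taken as Ki in competitive assays with Centa as reporter substrate. Vmax came from the Michaelis-Menten equation at six times Km antibiotic.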

[2] = tested on: CC(C)(O/N=C(\C(=O)N[C@@H]1C(=O)N2C(C(=O)[O-])=C(C[n+]3ccccc3)CS[C@H]12)c1csc(N)n1)C(=O)O; experiment: as §1; method in brief: as §2
[3] = tested on: CO/N=C(\C(=O)N[C@@H]1C(=O)N2C(C(=O)O)=C(COC(N)=O)CS[C@H]12)c1ccco1; experiment: as §1; method in brief: as §2
[4] = tested on: CO[C@@]1(NC(=O)Cc2cccs2)C(=O)N2C(C(=O)O)=C(COC(N)=O)CS[C@@H]21; experiment: as §1; method in brief: as §2
[5] = tested on: CO/N=C(\C(=O)N[C@@H]1C(=O)N2C(C(=O)O)=C(COC(C)=O)CS[C@H]12)c1csc(N)n1; experiment: as §1; method in brief: as §2
[6] = tested on: CC(=O)OCC1=C(C(=O)O)N2C(=O)[C@@H](NC(=O)Cc3cccs3)[C@H]2SC1; experiment: as §1; method in brief: as §2
[7] = tested on: CC(C)(O/N=C(\C(=O)N[C@@H]1C(=O)N2C(C(=O)[O-])=C(C[n+]3ccccc3)CS[C@H]12)c1csc(N)n1)C(=O)O; experiment: (§3) Ratio of Kcat to Km for Acinetobacter genomosp. 3 isolate 103 ADC-16; method in brief: as §2
[8] = tested on: CO/N=C(\C(=O)N[C@@H]1C(=O)N2C(C(=O)O)=C(COC(N)=O)CS[C@H]12)c1ccco1; experiment: as §3; method in brief: as §2
[9] = tested on: CO[C@@]1(NC(=O)Cc2cccs2)C(=O)N2C(C(=O)O)=C(COC(N)=O)CS[C@@H]21; experiment: as §3; method in brief: as §2
[10] = tested on: CO/N=C(\C(=O)N[C@@H]1C(=O)N2C(C(=O)O)=C(COC(C)=O)CS[C@H]12)c1csc(N)n1; experiment: as §3; method in brief: as §2
[11] = tested on: CC(=O)OCC1=C(C(=O)O)N2C(=O)[C@@H](NC(=O)Cc3cccs3)[C@H]2SC1; experiment: as §3; method in brief: as §2
[12] = tested on: CO/N=C(\C(=O)N[C@@H]1C(=O)N2C(C(=O)O)=C(COC(N)=O)CS[C@H]12)c1ccco1; experiment: (§4) Ratio of Kcat to Km for Acinetobacter genomosp. 3 isolate 195 ADC-18; method in brief: as §2
[13] = tested on: CO[C@@]1(NC(=O)Cc2cccs2)C(=O)N2C(C(=O)O)=C(COC(N)=O)CS[C@@H]21; experiment: as §4; method in brief: as §2
[14] = tested on: CC(=O)OCC1=C(C(=O)O)N2C(=O)[C@@H](NC(=O)Cc3cccs3)[C@H]2SC1; experiment: as §4; method in brief: as §2
[15] = tested on: CC(C)(O/N=C(\C(=O)N[C@@H]1C(=O)N2C(C(=O)[O-])=C(C[n+]3ccccc3)CS[C@H]12)c1csc(N)n1)C(=O)O; experiment: (§5) Activity of Acinetobacter genomosp. 3 isolate 195 ADC-18; method in brief: as §2
[16] = tested on: CO/N=C(\C(=O)N[C@@H]1C(=O)N2C(C(=O)O)=C(COC(N)=O)CS[C@H]12)c1ccco1; experiment: as §5; method in brief: as §2
[17] = tested on: CO[C@@]1(NC(=O)Cc2cccs2)C(=O)N2C(C(=O)O)=C(COC(N)=O)CS[C@@H]21; experiment: as §5; method in brief: as §2
[18] = tested on: CC(=O)OCC1=C(C(=O)O)N2C(=O)[C@@H](NC(=O)Cc3cccs3)[C@H]2SC1; experiment: as §5; method in brief: as §2

In the case of “ADC-16 protein (Acinetobacter genomosp. 3) (from UniProt Q0VTR8)”, the Km [1] is reported as 3.85 µM, the Km [2] is reported as 110 µM and the kcat [2] is reported as 0.02 s⁻¹. For the same substance, the Km [3] was 0.27 µM, the kcat [3] was 0.62 s⁻¹ and the Km [4] was 0.18 µM. The kcat [4] was 0.33 s⁻¹, the Km [5] was 0.32 µM and the kcat [5] was 0.07 s⁻¹. For the same substance, the Km [6] was 139 µM, the kcat [6] was 1380 s⁻¹ and the kcat/Km [7] was 212000 M⁻¹ s⁻¹. The kcat/Km [8] was 2.34e+06 M⁻¹ s⁻¹, the kcat/Km [9] was 1.88e+06 M⁻¹ s⁻¹ and the kcat/Km [10] was 212000 M⁻¹ s⁻¹. It also gave a kcat/Km [11] of 9.92e+06 M⁻¹ s⁻¹.

“ADC-18 protein (Acinetobacter genomosp. 3) (from UniProt Q0VTS0)” showed a kcat/Km [12] of 1.79e+06 M⁻¹ s⁻¹, a kcat/Km [13] of 1.99e+06 M⁻¹ s⁻¹ and a kcat/Km [14] of 9.57e+06 M⁻¹ s⁻¹. It also gave a Km [15] of 84 µM, a kcat [15] of 0.02 s⁻¹ and a Km [16] of 0.27 µM. It also gave a kcat [16] of 0.48 s⁻¹, a Km [17] of 0.13 µM and a kcat [17] of 0.27 s⁻¹. For the same substance, the Km [18] was 148 µM and the kcat [18] was 1420 s⁻¹.
